# How the values were obtained:
# K562 [1] = assay: Induction of apoptosis in human K562 cells assessed as increase in early apoptotic cells at 2.5 to 10 uM after 48 hrs by Annexin V-FITC/propidium iodide staining based flow cytometry relative to control; format: functional
# K562 [2] = assay: Induction of apoptosis in human K562 cells assessed as necrotic cells at 10 uM after 48 hrs by Annexin V-FITC/propidium iodide staining based flow cytometry (reference value: 0%); format: functional
# Neutrophil collagenase = Neutrophil collagenase (Homo sapiens, UniProt P22894); assay: Inhibition of recombinant human MMP8 (Phe99 to Gln269 residues) expressed in Escherichia coli using Ac-Pro-Leu-Gly-S-Leu-Leu-Gly-OEt as substrate after 1 hr measured at 1 min time interval for 30 mins by microplate photometric method
# Neutrophil collagenase, sequence (P22894 whole entry): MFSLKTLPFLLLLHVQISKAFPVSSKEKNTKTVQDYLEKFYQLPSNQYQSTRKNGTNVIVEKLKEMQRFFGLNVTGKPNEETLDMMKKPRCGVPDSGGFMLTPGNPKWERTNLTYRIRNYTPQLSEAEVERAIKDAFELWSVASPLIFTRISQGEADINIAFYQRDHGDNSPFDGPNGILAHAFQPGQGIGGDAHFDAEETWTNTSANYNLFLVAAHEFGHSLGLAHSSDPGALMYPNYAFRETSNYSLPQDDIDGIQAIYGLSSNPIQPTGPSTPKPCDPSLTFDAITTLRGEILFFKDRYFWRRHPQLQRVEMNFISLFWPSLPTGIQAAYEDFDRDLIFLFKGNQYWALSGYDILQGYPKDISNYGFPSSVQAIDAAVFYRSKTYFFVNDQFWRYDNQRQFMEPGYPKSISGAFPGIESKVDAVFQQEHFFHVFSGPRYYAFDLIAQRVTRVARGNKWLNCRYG
# In short: (§1)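 Commercial MMP kits; compound preincubated with enzyme before chromogenic substrate was added. Reactions at 37 °C for 1 h, with at least six inhibitor concentrations in triplicate. Absorbance at 410 nm read every 1 min for 30 min. NNGH used as reference inhibitor. IC50 taken from semi-logarithmic dose-response plots.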
# K562 [3] = assay: Anti-invasive activity against human K562 cells at 10 uM after 24 hrs by CyQuantGR dye based fluorimetric QCM EC matrix assay relative to control; format: functional; details: K562, 24 h
# In short: (§2)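 K562 cells (1X10^6 cells/ml) starved overnight in FBS-free medium, then placed in inserts in FBS-free medium with 5% BSA, with 5% FBS medium below as chemoattractant. Treated at 2.5, 5 and 10 μM in triplicate for 24 h alongside an untreated control. Invaded cells were detached, stained with CyQuantGR and read by fluorescence (ex 480/em 520 nm). Results given as % of control, mean ± SD.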
# K562 [4] = assay: Anti-invasive activity against human K562 cells at 5 uM after 24 hrs by CyQuantGR dye based fluorimetric QCM EC matrix assay relative to control; format: functional; details: K562, 24 h; in short: as §2
# K562 [5] = assay: Induction of apoptosis in human K562 cells assessed as increase in late apoptotic cells at 2.5 to 10 uM after 48 hrs by Annexin V-FITC/propidium iodide staining based flow cytometry relative to control; format: functional
# K562 [6] = assay: Cell cycle arrest in human K562 cells assessed as accumulation at sub-G1 phase at 5 uM after 24 hrs by propidium iodide staining based flow cytometry (reference value: 1%)
# K562 [7] = assay: Downregulation of MMP2 protein expression in human K562 cells assessed as MMP2 negative population at 2.5 uM after 48 hrs by FITC staining based flow cytometry (reference value: 1.6%)
# K562 [8] = assay: Anti-invasive activity against human K562 cells assessed as at 2.5 uM after 24 hrs by CyQuantGR dye based fluorimetric QCM EC matrix assay relative to control; format: functional; details: K562, 24 h; in short: as §2
# K562 [9] = assay: Cell cycle arrest in human K562 cells assessed as accumulation at G2/M-phase at 2.5 uM after 24 hrs by propidium iodide staining based flow cytometry (reference value: 35.3%)
# K562 [10] = assay: Induction of apoptosis in human K562 cells assessed as live cells at 5 uM after 48 hrs by Annexin V-FITC/propidium iodide staining based flow cytometry (reference value: 90.1%); format: functional
# PBMC = assay: Cytotoxicity against human PBMC assessed as reduction in cell viability after 48 hrs by MTT assay; format: cell-based
# In short: (§3)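 A549, MDA-MB-231, K562, U937 and PBMC (PBMC from healthy donors) seeded at 1×10^3 cells/well and left 24 h, then exposed to compounds for 48 h at 37 °C, 5% CO2. Adherent lines were grown in DMEM, the others in RPMI-1640 with 10% heat-inactivated FBS. MTT read-out; viability expressed as % of untreated control. IC50 taken as the concentration giving 50% viability loss.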
# K562 [11] = assay: Induction of apoptosis in human K562 cells assessed as live cells at 10 uM after 48 hrs by Annexin V-FITC/propidium iodide staining based flow cytometry (reference value: 90.1%); format: functional
# K562 [12] = assay: Downregulation of MMP2 protein expression in human K562 cells assessed as MMP2 negative population at 5 uM after 48 hrs by FITC staining based flow cytometry (reference value: 1.6%)
# K562 [13] = assay: Cell cycle arrest in human K562 cells assessed as accumulation at G1/S-phase at 2.5 uM after 24 hrs by propidium iodide staining based flow cytometry (reference value: 21.8%)
# K562 [14] = assay: Induction of apoptosis in human K562 cells assessed as necrotic cells at 2.5 uM after 48 hrs by Annexin V-FITC/propidium iodide staining based flow cytometry (reference value: 0%); format: functional
# K562 [15] = assay: Induction of apoptosis in human K562 cells assessed as live cells at 2.5 uM after 48 hrs by Annexin V-FITC/propidium iodide staining based flow cytometry (reference value: 90.1%); format: functional
# [16] = target: Matrix metalloproteinase-14 (Homo sapiens, UniProt P50281); assay: Inhibition of recombinant human MMP14 (Tyr112 to Arg298 residues) expressed in Escherichia coli using Ac-Pro-Leu-Gly-S-Leu-Leu-Gly-OEt as substrate after 1 hr measured at 1 min time interval for 30 mins by microplate photometric method; in short: as §1
# K562 [17] = assay: Downregulation of MMP2 protein expression in human K562 cells assessed as MMP2 negative population at 10 uM after 48 hrs by FITC staining based flow cytometry (reference value: 1.6%)
# MDA-MB-231 = assay: Cytotoxicity against human MDA-MB-231 cells assessed as reduction in cell viability after 48 hrs by MTT assay; format: functional, cell-based; details: MDA-MB-231, 48 h; in short: as §3
# K562 [18] = assay: Cell cycle arrest in human K562 cells assessed as accumulation at G1-phase at 2.5 uM after 24 hrs by propidium iodide staining based flow cytometry (reference value: 27.5%)
# K562 [19] = assay: Induction of apoptosis in human K562 cells assessed as early apoptotic cells at 10 uM after 48 hrs by Annexin V-FITC/propidium iodide staining based flow cytometry (reference value: 9.6%); format: functional
# [20] = target: Matrix metalloproteinase-9 (Homo sapiens, UniProt P14780); assay: Inhibition of recombinant human MMP9 (Phe107 to Pro449 residues) expressed in Escherichia coli using Ac-Pro-Leu-Gly-S-Leu-Leu-Gly-OEt as substrate after 1 hr measured at 1 min time interval for 30 mins by microplate photometric method; in short: as §1
# Matrix metalloproteinase-9, sequence (P14780 whole entry): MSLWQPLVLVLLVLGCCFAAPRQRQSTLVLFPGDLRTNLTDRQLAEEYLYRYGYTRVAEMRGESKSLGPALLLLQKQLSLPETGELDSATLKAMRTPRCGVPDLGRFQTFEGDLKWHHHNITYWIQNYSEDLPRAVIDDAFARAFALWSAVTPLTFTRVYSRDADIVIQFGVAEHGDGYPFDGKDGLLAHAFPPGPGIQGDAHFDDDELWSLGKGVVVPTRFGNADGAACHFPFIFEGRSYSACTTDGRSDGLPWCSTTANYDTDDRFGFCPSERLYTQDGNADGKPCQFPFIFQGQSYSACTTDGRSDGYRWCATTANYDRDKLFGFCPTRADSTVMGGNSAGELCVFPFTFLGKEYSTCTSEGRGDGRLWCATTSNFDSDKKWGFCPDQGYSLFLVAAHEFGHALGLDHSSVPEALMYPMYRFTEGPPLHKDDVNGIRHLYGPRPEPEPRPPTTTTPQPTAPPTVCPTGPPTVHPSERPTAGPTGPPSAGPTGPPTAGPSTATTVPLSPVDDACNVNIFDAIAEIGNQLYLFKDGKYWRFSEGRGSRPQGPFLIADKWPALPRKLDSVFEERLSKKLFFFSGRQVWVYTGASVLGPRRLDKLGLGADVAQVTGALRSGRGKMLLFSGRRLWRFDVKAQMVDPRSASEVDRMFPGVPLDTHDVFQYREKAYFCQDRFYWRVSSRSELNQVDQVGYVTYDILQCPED
# K562 [21] = assay: Downregulation of MMP2 protein expression in human K562 cells assessed as MMP2 positive population at 10 uM after 48 hrs by FITC staining based flow cytometry (reference value: 98.4%)
# K562 [22] = assay: Downregulation of MMP2 protein expression in human K562 cells assessed as MMP2 positive population at 2.5 uM after 48 hrs by FITC staining based flow cytometry (reference value: 98.4%)
compound,measurement,setting,value
CCCCCNC(=O)CC[C@H](NS(=O)(=O)c1ccc([N+](=O)[O-])cc1)C(=O)O,fold change (FC),K562 [1],<=300
same,Activity,K562 [2],0.4%
same,IC50,Neutrophil collagenase,> 500 µM
same,inhibition at 10 µM,K562 [3],24.1%
same,inhibition at 5 µM,K562 [4],14.2%
same,fold change (FC),K562 [5],<=300
same,Activity,K562 [6],2.4%
same,Activity,K562 [7],73.7%
same,inhibition at 2.5 µM,K562 [8],12.4%
same,Activity,K562 [9],36%
same,Activity,K562 [10],76%
same,IC50,PBMC,> 1000 µM
same,Activity,K562 [11],74%
same,Activity,K562 [12],81.1%
same,Activity,K562 [13],20%
same,Activity,K562 [14],0.5%
same,Activity,K562 [15],73.5%
same,IC50,[16],436 µM
same,Activity,K562 [17],84.4%
same,IC50,MDA-MB-231,162 µM
same,Activity,K562 [18],30.7%
same,Activity,K562 [19],15.4%
same,IC50,[20],6.8 µM
same,Activity,K562 [21],15.6%
same,Activity,K562 [22],26.3%

# Reference: ChEMBL document CHEMBL4130487, “A pentanoic acid derivative targeting matrix metalloproteinase-2 (MMP-2) induces apoptosis in a chronic myeloid leukemia cell line” (Eur J Med Chem, 2017)
